Measured values reported in ChEMBL document CHEMBL1134236, “Anti-MRSA cephems. Part 1: C-3 substituted thiopyridinium derivatives” (Bioorg Med Chem Lett, 2001).
≈ marks a conversion by molar mass, not a printed value.

Assays:
Staphylococcus aureus [1] = experiment: Minimum inhibitory concentration against methicillin-resistant Staphylococcus aureus (MRSA) A27223 in the presence of 50% calf serum.; type: functional
Outline: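 NCCLS broth MIC in Mueller-Hinton broth with 2% NaCl plus 50% calf serum. Inoculum about 5×10⁵ CFU/mL, incubated at 35 °C for 24 h. Read as the lowest concentration with no visible growth.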

Staphylococcus aureus [2] = experiment: Dose required for protective activity against methicillin-resistant Staphylococcus aureus (MRSA) A27223 in mouse following i.m. administration.; conditions: im, read-out: PD50
Staphylococcus aureus [3] = experiment: Minimum inhibitory concentration against methicillin-resistant Staphylococcus aureus (MRSA) A27223; type: functional
Outline: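 Broth microdilution per NCCLS in Mueller-Hinton broth with 2% NaCl. Inoculum about 5×10⁵ CFU/mL, incubated at 35 °C for 24 h. MIC is the lowest drug concentration that inhibits all visible growth.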

[4] = Concentration required for the inhibitory activity against PBP2a
Staphylococcus aureus [5] = experiment: Concentration required for 90% inhibitory activity against methicillin-resistant Staphylococcus aureus; type: functional
Outline: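 Panel of 58 MRSA strains tested by NCCLS broth method in Mueller-Hinton broth with 2% NaCl. Inoculum about 5×10⁵ CFU/mL, 35 °C for 24 h. MICs read as no visible growth, and MIC90 derived across the panel.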

Streptococcus pneumoniae [6] = experiment: Minimum inhibitory concentration against Streptococcus pneumoniae / Pen.I A27881; type: functional
Outline: (§1)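 Broth dilution MIC under standard NCCLS-recommended conditions. The MIC was read as the lowest drug concentration giving no visible growth. Where the line states it, 50% calf serum was added.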

Streptococcus pneumoniae [7] = experiment: Minimum inhibitory concentration against penicillin resistant Streptococcus pneumoniae A28272; type: functional
Staphylococcus aureus [8] = experiment: Minimum inhibitory concentration against Staphylococcus aureus / + 50% calf serum A27223; type: functional
Outline: (§2)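 Broth MIC under NCCLS standard conditions in Mueller-Hinton broth plus 2% NaCl. Inoculum was about 5×10⁵ CFU/mL, incubated at 35 °C for 24 h. The endpoint was the lowest drug concentration inhibiting all visible growth. Where the line states it, 50% calf serum was added.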

Staphylococcus aureus [9] = experiment: Minimum inhibitory concentration against Staphylococcus aureus / Homo MR A27223; type: functional; outline: as §2
Streptococcus pyogenes = experiment: Minimum inhibitory concentration against Streptococcus pyogenes Todd Hewitt A9604; type: functional; outline: as §1
[10] = system: Staphylococcus epidermidis; experiment: Minimum inhibitory concentration against Staphylococcus epidermidis A24548; type: functional; outline: as §1
[11] = system: Staphylococcus haemolyticus; experiment: Minimum inhibitory concentration against Staphylococcus haemolyticus / Homo MR A27229; type: functional; outline: as §1
Staphylococcus aureus [12] = experiment: Minimum inhibitory concentration against Staphylococcus aureus / Pen.- A9497; type: functional; outline: as §1
[13] = system: Staphylococcus haemolyticus; experiment: Minimum inhibitory concentration against Staphylococcus haemolyticus A21638; type: functional; outline: as §1
Staphylococcus aureus [14] = experiment: Minimum inhibitory concentration against Staphylococcus aureus / Homo MR A27621; type: functional; outline: as §2
[15] = system: Staphylococcus epidermidis; experiment: Minimum inhibitory concentration against Staphylococcus epidermidis / Imipenem A27368; type: functional; outline: as §1
Staphylococcus aureus [16] = experiment: Minimum inhibitory concentration against Staphylococcus aureus / MR. P- A27225; type: functional; outline: as §2
Staphylococcus aureus [17] = experiment: Minimum inhibitory concentration against Staphylococcus aureus A9606 with 50% calf serum; type: functional; outline: as §1
Staphylococcus aureus [18] = experiment: Minimum inhibitory concentration against Staphylococcus aureus / Hetero MR A27218; type: functional; outline: as §2
Enterococcus faecalis [19] = experiment: Minimum inhibitory concentration against Enterococcus faecalis A20688 with 50% calf serum; type: functional; outline: as §1
Enterococcus faecalis [20] = experiment: Minimum inhibitory concentration against Enterococcus faecalis A20688; type: functional; outline: as §1
Staphylococcus aureus [21] = experiment: Minimum inhibitory concentration against Staphylococcus aureus A20241 /MS/Pen.; type: functional; outline: as §1
Enterococcus faecium [22] = experiment: Minimum inhibitory concentration against Enterococcus faecium A24885; type: functional; outline: as §1
[23] = system: Staphylococcus epidermidis; experiment: Minimum inhibitory concentration against Staphylococcus epidermidis / MR A25783; type: functional; outline: as §1
Staphylococcus aureus [24] = experiment: Minimum inhibitory concentration against Staphylococcus aureus A27218 with 50% calf serum; type: functional; outline: as §2
Staphylococcus aureus [25] = experiment: Minimum inhibitory concentration against Staphylococcus aureus / Homo MR A27226; type: functional; outline: as §2
Enterococcus faecium [26] = experiment: Minimum inhibitory concentration against Enterococcus faecium Amp. R. Vanco. S A28156; type: functional; outline: as §1
Staphylococcus aureus [27] = experiment: Minimum inhibitory concentration against Staphylococcus aureus / Homo MR A27295; type: functional; outline: as §2
Staphylococcus aureus [28] = experiment: Minimum inhibitory concentration against Staphylococcus aureus / Hetero MR A27217; type: functional; outline: as §2
Staphylococcus aureus [29] = experiment: Minimum inhibitory concentration against Staphylococcus aureus / Pen.+ A9606; type: functional; outline: as §1

## Cc1cc(SCC2=C(C(=O)O)N3C(=O)[C@@H](NC(=O)CSc4cc(Cl)ccc4Cl)[C@H]3SC2)cc(CCC(=O)O)[n+]1CCN.O=C(O)C(F)(F)F.O=C([O-])C(F)(F)F
Staphylococcus aureus [1]
  MIC: 2 µg/mL
Staphylococcus aureus [2]
  ED50: 3.9 mg/kg
Staphylococcus aureus [3]
  MIC: 2 µg/mL

## NC(CCC[n+]1ccc(SCC2=C(C(=O)[O-])N3C(=O)[C@@H](NC(=O)CSc4cc(Cl)ccc4Cl)[C@H]3SC2)cc1)C(=O)O (some centres undefined)
[4]
  IC50: 2800 nM
Staphylococcus aureus [1]
  MIC: 4 µg/mL
Staphylococcus aureus [5]
  MIC90: 3.5 µg/mL (≈ 5.32 µM)
Staphylococcus aureus [2]
  ED50: 4.1 mg/kg
Staphylococcus aureus [3]
  MIC: 1 µg/mL (≈ 1.52 µM)

## Cc1cc(SCC2=C(C(=O)[O-])N3C(=O)[C@@H](NC(=O)CSc4cc(Cl)ccc4Cl)[C@H]3SC2)cc(CCc2ccc(Cl)s2)[n+]1CC[C@@H](O)C(=O)O
Staphylococcus aureus [1]
  MIC: 8 µg/mL
Staphylococcus aureus [2]
  ED50: > 23 mg/kg
Staphylococcus aureus [3]
  MIC: 8 µg/mL (≈ 9.96 µM)

## NCCC[n+]1ccc(SCC2=C(C(=O)O)N3C(=O)[C@@H](NC(=O)CSc4cc(Cl)nc(Cl)c4)[C@H]3SC2)cc1CCCC(=O)O.O=C(O)C(F)(F)F.O=C([O-])C(F)(F)F
Staphylococcus aureus [1]
  MIC: 4 µg/mL
Staphylococcus aureus [2]
  ED50: 4.3 mg/kg
Staphylococcus aureus [3]
  MIC: 2 µg/mL

## CCCC[n+]1c(C)cc(SCC2=C(C(=O)[O-])N3C(=O)[C@@H](NC(=O)CSc4cc(Cl)ccc4Cl)[C@H]3SC2)cc1CCC(=O)O
Staphylococcus aureus [1]
  MIC: 8 µg/mL
Staphylococcus aureus [2]
  ED50: > 23 mg/kg
Staphylococcus aureus [3]
  MIC: 4 µg/mL (≈ 5.84 µM)

## Cc1cc(SCC2=C(C(=O)[O-])N3C(=O)[C@@H](NC(=O)CSc4cc(Cl)ccc4Cl)[C@H]3SC2)cc(CCC(=O)O)[n+]1CCO
Staphylococcus aureus [1]
  MIC: 4 µg/mL
Staphylococcus aureus [2]
  ED50: 8.4 mg/kg
Staphylococcus aureus [3]
  MIC: 2 µg/mL (≈ 2.97 µM)

## Cc1cc(SCC2=C(C(=O)[O-])N3C(=O)[C@@H](NC(=O)CSc4cc(Cl)ccc4Cl)[C@H]3SC2)cc(CCc2ccccc2)[n+]1CCS(=O)(=O)O
Staphylococcus aureus [1]
  MIC: 4 µg/mL
Staphylococcus aureus [2]
  ED50: > 25 mg/kg
Staphylococcus aureus [3]
  MIC: 2 µg/mL (≈ 2.6 µM)

## NCCC[n+]1ccc(SCC2=C(C(=O)O)N3C(=O)[C@@H](NC(=O)CSc4cc(Cl)ccc4Cl)[C@H]3SC2)cc1CCC(=O)O.O=C(O)C(F)(F)F.O=C([O-])C(F)(F)F
Streptococcus pneumoniae [6]
  MIC: 0.003 µg/mL
Streptococcus pneumoniae [7]
  MIC: 0.06 µg/mL
Staphylococcus aureus [8]
  MIC: 2 µg/mL
Staphylococcus aureus [9]
  MIC: 2 µg/mL
Streptococcus pyogenes
  MIC: 0.003 µg/mL
[10]
  MIC: 0.03 µg/mL
[11]
  MIC: 2 µg/mL
Staphylococcus aureus [12]
  MIC: 0.007 µg/mL
Staphylococcus aureus [1]
  MIC: 2 µg/mL
[13]
  MIC: 0.06 µg/mL
Staphylococcus aureus [14]
  MIC: 1 µg/mL
[15]
  MIC: 0.25 µg/mL
Staphylococcus aureus [16]
  MIC: 1 µg/mL
Staphylococcus aureus [17]
  MIC: 0.125 µg/mL
Staphylococcus aureus [18]
  MIC: 0.5 µg/mL
Enterococcus faecalis [19]
  MIC: 1 µg/mL
Enterococcus faecalis [20]
  MIC: 0.5 µg/mL
Staphylococcus aureus [21]
  MIC: 0.125 µg/mL
Enterococcus faecium [22]
  MIC: 2 µg/mL
Staphylococcus aureus [2]
  ED50: 2.1 mg/kg
[23]
  MIC: 0.25 µg/mL
Staphylococcus aureus [24]
  MIC: 1 µg/mL
Staphylococcus aureus [25]
  MIC: 1 µg/mL
Enterococcus faecium [26]
  MIC: 64 µg/mL
Staphylococcus aureus [27]
  MIC: 4 µg/mL
Staphylococcus aureus [28]
  MIC: 0.5 µg/mL
Staphylococcus aureus [29]
  MIC: 0.125 µg/mL
Staphylococcus aureus [3]
  MIC: 2 µg/mL

## Cc1cc(SCC2=C(C(=O)[O-])N3C(=O)[C@@H](NC(=O)CSc4cc(Cl)ccc4Cl)[C@H]3SC2)cc(CCC(=O)O)[n+]1-c1cccc(O)c1
Staphylococcus aureus [1]
  MIC: 8 µg/mL
Staphylococcus aureus [2]
  ED50: > 25 mg/kg
Staphylococcus aureus [3]
  MIC: 4 µg/mL (≈ 5.55 µM)
